ChEMBL document CHEMBL1140319, “The taming of capsaicin. Reversal of the vanilloid activity of N-acylvanillamines by aromatic iodination” (J Med Chem, 2005)

Each compound was assayed against T1, Transient receptor potential cation channel subfamily V member 1 (Homo sapiens, UniProt Q8NER1) (assay: Inhibition of 100 nM capsaicin effect on intracellular [Ca2+] concentration in HEK293 cells expressing human TRPV1; (weak agonist activity)).
Type: functional, cell-based
Method in brief: (§1)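 HEK293 cells stably overexpressing human TRPV1, grown in MEM with nonessential amino acids, 10% FCS and 0.2 mM glutamine. Plated on poly-L-lysine one day before use. Loaded 2 h at 25 °C with 4 μM Fluo-3 AM plus 0.04% Pluronic, then trypsinized into Tyrode pH 7.4 in a stirred cuvette. Compounds added 10 min before 100 nM capsaicin. Fluorescence read at 25 °C (ex 488/em 540 nm). IC50 from half-maximal inhibition.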

T1 sequence (Q8NER1 whole entry): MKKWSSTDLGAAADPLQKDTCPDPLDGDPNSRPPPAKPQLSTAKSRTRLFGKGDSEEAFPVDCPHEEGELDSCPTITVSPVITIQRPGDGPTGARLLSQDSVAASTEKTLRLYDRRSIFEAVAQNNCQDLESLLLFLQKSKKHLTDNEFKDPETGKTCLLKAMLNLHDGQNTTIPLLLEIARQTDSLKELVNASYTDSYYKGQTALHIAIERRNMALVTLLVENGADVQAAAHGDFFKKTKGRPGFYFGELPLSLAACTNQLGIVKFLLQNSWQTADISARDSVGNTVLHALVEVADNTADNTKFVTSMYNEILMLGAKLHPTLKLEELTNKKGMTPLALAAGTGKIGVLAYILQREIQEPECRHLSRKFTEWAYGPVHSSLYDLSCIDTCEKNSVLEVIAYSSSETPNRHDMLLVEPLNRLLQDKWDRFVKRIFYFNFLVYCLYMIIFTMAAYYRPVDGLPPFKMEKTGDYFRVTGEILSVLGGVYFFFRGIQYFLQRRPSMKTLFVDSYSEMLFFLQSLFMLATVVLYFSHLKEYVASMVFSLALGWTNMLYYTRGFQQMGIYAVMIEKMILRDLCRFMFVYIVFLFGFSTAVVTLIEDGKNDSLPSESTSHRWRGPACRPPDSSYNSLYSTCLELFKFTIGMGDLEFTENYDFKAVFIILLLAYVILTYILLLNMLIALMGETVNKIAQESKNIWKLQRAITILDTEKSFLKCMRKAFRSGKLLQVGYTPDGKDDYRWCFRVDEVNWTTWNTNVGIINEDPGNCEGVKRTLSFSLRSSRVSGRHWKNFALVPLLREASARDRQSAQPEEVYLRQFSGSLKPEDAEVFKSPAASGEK

| SMILES | IC50 |
| --- | --- |
| CCCCCCCCC(=O)NCc1cc(OC)c(O)c(-c2cc(CNC(=O)CCCCCCCC)cc(OC)c2O)c1 | > 20000 nM |

Each compound was assayed against T1, Transient receptor potential cation channel subfamily V member 1 (assay: Inhibition of 100 nM capsaicin effect on intracellular [Ca2+] concentration in HEK293 cells expressing human TRPV1).
Type: cell-based
Method in brief: as §1, with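 “capsaicin.” for “capsaicin. Fluorescence read at 25 °C (ex 488/em 540 nm).”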

| SMILES | IC50 |
| --- | --- |
| CCCCCCCCC(=O)NCc1ccc(O)c(OC)c1NC(C)=O | 9540 nM |
| CCCCCCCCC(=O)NCc1cc(I)c(O)c(OC)c1 | 126 nM |
| CCCCCCCCC(=O)NCc1cc(OC)c(O)cc1I | 10 nM |
| Oc1cc2c(cc1O)CN(C(=S)NCCc1ccc(Cl)cc1)CCC2 [CAPSAZEPINE] | 56.2 nM |
| CCCCCCCCC(=O)NCc1cc(Cl)c(O)c(OC)c1 | 631 nM |
| CCCCCCCCC(=O)NCc1cc(Br)c(O)c(OC)c1 | 252 nM |
| CCCCC/C=C/C/C=C/C/C=C/C/C=C/CCCC=O | 51 nM |
| C=C(C)[C@]12C[C@@H](C)[C@@]3(OCc4ccccc4)[C@@H](C=C(COC(=O)Cc4cc(I)c(O)c(OC)c4)C[C@]4(O)C(=O)C(C)=C[C@@H]34)[C@H]1OCO2 | 0.4 nM |
| CCCCCCCCC(=O)NCc1ccc(O)c(OC)c1[N+](=O)[O-] | 11000 nM |
| CCCCCCCCC(=O)NCc1cc(OC)c(O)cc1Br | 16.1 nM |
| CCCCCCCCC(=O)NCc1cc(OC)c(O)cc1Cl | 50.3 nM |
